MT stabilizer = stabilizes microtubules in HeLa cells | HeLa tubulin immunostaining HCS, 24 h; share of cells brighter than vehicle mean+2SD | % tubulin-high responders, % at 10 µM | hit rate 0.83% among 200,000 | AID 2205;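 active = plate Z-score above 3 for both tubulin-high and condensed-nucleus cell shares, with cell loss under 80%, at 10 µM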;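 note: anti alpha tubulin signal scored within the nucleus-defined area of each cell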
ABCB1 inh = human ABCB1 inhibition, ABCG2 as counter-screen; AID 1326; hit rate 0.067% among 190,000; CCRF-Adr cells, JC-1 efflux, flow cytometry; inhibition, % at 6.6 µM; in the data active = inhibition above about 40%;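 note: 0% = vehicle and 100% = reference inhibitor; higher value means more JC-1 retained so stronger ABCB1 efflux block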
Arbovirus inh = blocks arbovirus infection; AID 1251; hit rate 0.37% among 200,000; inhibition, % at 10 µM; arbovirus infection cell-based antiviral screen; in the data active = inhibition above about 30%
ABCG2 block = inhibitors of human ABCG2 transporter, ABCB1 counter-screen; IgMXP3 cells, JC-1 efflux, flow cytometry; inhibition, % at 6.6 µM; hit rate 0.1% among 190,000; AID 1325;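 active = inhibition above 80%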;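 note: 0% = DMSO and 100% = nicardipine control wells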
Target sequence (Q9UNQ0 whole entry, looked up): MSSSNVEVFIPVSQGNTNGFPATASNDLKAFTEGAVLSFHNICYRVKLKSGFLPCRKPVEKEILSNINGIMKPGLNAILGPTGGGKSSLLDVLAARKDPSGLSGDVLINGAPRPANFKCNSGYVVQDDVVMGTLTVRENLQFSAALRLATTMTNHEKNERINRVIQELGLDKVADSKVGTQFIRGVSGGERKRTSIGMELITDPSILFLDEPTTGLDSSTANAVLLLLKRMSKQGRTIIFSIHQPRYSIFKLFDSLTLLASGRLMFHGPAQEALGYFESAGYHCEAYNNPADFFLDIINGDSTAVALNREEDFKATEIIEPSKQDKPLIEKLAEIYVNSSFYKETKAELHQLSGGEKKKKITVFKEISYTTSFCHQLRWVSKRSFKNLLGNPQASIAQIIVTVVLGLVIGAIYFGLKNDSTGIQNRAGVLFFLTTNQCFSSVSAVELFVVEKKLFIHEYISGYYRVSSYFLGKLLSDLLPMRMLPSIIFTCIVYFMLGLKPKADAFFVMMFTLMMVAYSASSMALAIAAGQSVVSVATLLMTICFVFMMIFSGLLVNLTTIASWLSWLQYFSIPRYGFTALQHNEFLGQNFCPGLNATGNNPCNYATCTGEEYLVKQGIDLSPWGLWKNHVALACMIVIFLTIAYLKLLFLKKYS
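Assay system – ABCG2 IgMXP3 and barcoded ABCB1 CCRF-Adr cell mix · Input – 3 million cells/mL in well · Reagent – JC-1 fluorescent substrate · Compound – single test compound dose, 6.6 µM final · Timing – 10 min exposure at 25 °C with rotation, no wash · Detection – flow cytometry of retained JC-1 fluorescence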
bCat nuc transl = alters nuclear translocation of beta-catenin in HeLa cells; immunofluorescence imaging; nuclear translocation activity, % at 5 µM; hit rate 0.3% among 190,000; AID 1665;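 active = nuclear translocation activity above 50% at 5 µM, with a well cell count of 50 or more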;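 note: per-cell ratio of nuclear to cytoplasmic median beta-catenin stain intensity; plate controls were DMSO negative control for no effect and GSK-3 inhibitor IX positive control for full effect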
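Test system: human HeLa cell line; Doses: 5 µM primary, 0.02–20 µM confirmation; Incubation: 24 h compound exposure, 37°C; Detection: beta-catenin immunofluorescence imaging with DAPI; Read-out: beta-catenin nuclear/cytoplasmic ratio, % activation.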
Autophagy HCS = alters autophagy in cells; calls only at 10 µM (by protocol); MEF GFP-LC3 puncta imaging; test concentration mostly 10 µM; hit rate 0.98% among 190,000;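 active = percentage of spot-positive cells more than 3 SD above its plate mean, without a fluorescence outlier flag or 80% toxicity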;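 note: spot-positive cell cutoff set from DMSO-treated cells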
* marks the source's active call; other numbers are inactive results; i = inactive; / = no result shown; + = active, no number. Compounds with a hit are over-represented: about 2.1% of the library has one in this group of screens.

SMILES	MT stabilizer	ABCB1 inh	Arbovirus inh	ABCG2 block	bCat nuc transl	Autophagy HCS
CSc1nc(-c2ccc(Cl)cc2)c(C#N)c(=O)[nH]1	3	0	6	0	1	i
COC(=O)/C(C#N)=C/c1cc(C)sc1C	/	/	/	/	0	/
CCc1c(C)nc2ncnn2c1N1CCC(C(=O)N2CCN(c3ccc(F)cc3)CC2)CC1	4	2	16	5	-1	i
Cc1cccc(C(=O)NCc2nnc(SCC(=O)NC(C)c3ccccc3)n2C)c1 (stereo not given)	2	1	4	6	-2	i
C=CCNC(=O)c1onc(CSc2ccc(C(C)C)cc2)c1C(=O)O	3	1	36*	6	-1	i
O=C(CNC(=O)C(c1ccccc1)c1ccccc1)N/N=C\c1cccc(O)c1	/	/	/	/	-1	/
O=C(Nc1sc2c(c1C(=O)O)CCC2)c1cccs1	6	0	55*	1	1	i
COc1cc(NC(=O)Nc2cccc(C(C)=O)c2)cc(OC)c1OC	3	1	3	3	-1	i
COc1cccc(OC)c1C(=O)OCC(=O)NCC(C)C	1	0	0	0	-4	i
COc1ccc(-c2oc3ncn(CCN4CCOCC4)c(=N)c3c2-c2ccc(OC)cc2)cc1	4	2	-26	4	10	i
O=C(Nc1nc2ccccc2n1Cc1ccccc1)c1ccc(COc2ccccc2[N+](=O)[O-])o1	11	0	-33	-1	/	+
CC(=O)N1CCN(c2nnnn2-c2ccccc2)CC1	1	2	7	5	-3	i
CCCc1nc2c(=O)n(C)c(=O)nc-2n(C)n1	20*	0	-21	-2	3	i
COc1cc(/C=N/OCC(=O)Nc2ccc(OC(F)F)cc2)ccc1OCc1ccccc1	17*	1	-4	10	4	i
Cc1cc(C)cc(-n2cccc2/C=C2/C(=N)N3C(=NC2=O)SN=C3S(C)(=O)=O)c1	5	-1	17	-6	-2	i
CCCCCCc1cc2cc(C(=O)Nc3ccccc3OC)c(=O)oc2cc1O	4	-1	80*	-2	1	i
OC(COC(c1ccc(Cl)cc1)c1ccc(Cl)cc1)CN1CCCC1 (stereo not given)	1	0	-42	0	-4	+
COc1ccc(C(=O)Oc2ccc(C(=S)N3CCOCC3)cc2)cc1	3	0	0	0	3	+
O=C(NNc1ncc(C(F)(F)F)cc1Cl)c1c(Cl)cccc1Cl	21*	1	-10	6	/	+
S=C(NCCc1ccccc1)N1CCn2cccc2C1c1cccnc1 (stereo not given)	2	1	1	4	-1	i
CCOC(=O)C1=NOC(Cn2cc(C#N)c(=O)n(C)c2=O)C1 (stereo not given)	4	0	-1	1	-1	i
CCOc1ccc2c(c1)sc(N)[n+]2Cc1cc(C)cc2cccnc12	14*	0	-39	1	152*	i
COc1ccc(/C=C/C(=O)Nc2ccccc2C(=O)O)cc1	4	0	51*	0	-2	i
COc1ccc(NC(=O)/C=N/O)cc1	4	1	-6	16	-3	i
COc1ccc(OC)c(NC(=O)CSc2nc3ccccc3c3nc4ccccc4n23)c1	5	7	-8	13	-1	i
SMILES	MT stabilizer	ABCB1 inh	Arbovirus inh	ABCG2 block	bCat nuc transl	Autophagy HCS
O=C(CCN1CCN(c2ccccc2F)CC1)Nc1ccccc1F	3	0	-9	0	-2	i
O=C(CCn1c(=O)oc2ccccc21)N1CCN(c2ccccc2Cl)CC1	44*	1	-5	17	0	i
Cc1ccc(Nc2nc(Oc3ccc(=O)[nH]n3)nc(N(C)C)n2)cc1	2	0	-8	3	-2	+
O=C1CCN(S(=O)(=O)c2ccccc2)CCN1CCOCc1ccc(F)cc1	/	/	/	/	70*	/
COc1ccc2nc(SCc3cnc(C)nc3N)[nH]c2c1	3	0	-3	3	/	i
C#CCSc1nncn1C(=O)/C=C/c1ccccc1	2	0	0	1	0	i
Cc1ccc(C(=O)NCCOc2cccc3cccnc23)cc1Cl	5	1	3	4	0	i
COc1cc(/C=N/Nc2nncn2/N=C/c2ccc(O)c(OC)c2)ccc1O	3	1	0	2	-3	i
CCN(CC)CCCNc1oc(-c2cccc(Cl)c2)nc1C#N	3	0	-13	5	3	+
O=C(CSc1nc2ccccc2c(=O)n1CCCN1CCOCC1)Nc1ccc2c(c1)OCO2	3	2	-2	1	2	i
COc1cc(/C=C2\C(C)=C(C#N)c3nc(N)c(C#N)c(C)c32)ccc1OCC(=O)O	/	/	/	/	1	/
CN(C)c1nc(Nc2ccccc2)nc(Oc2ccc(=O)[nH]n2)n1	5	0	-4	27	0	i
C=CCNC(=O)c1cc(C(=O)C(C)c2ncc(C(F)(F)F)cc2Cl)c[nH]1 (stereo not given)	4	0	-2	7	1	i
COc1ccc(N/C=C/C(=O)c2sc(-c3ccccc3)nc2C)cc1	52*	0	-25	0	/	i
CCCNC(=O)CSC1=N/C(=C/c2ccc(F)cc2)C(=O)N1CC	5	1	4	9	3	i
O=C(c1ccc(Br)o1)N1CCN(c2ccccc2F)CC1	4	0	0	4	0	+
CN(CCCNC(=O)C1CCCN(S(=O)(=O)c2cnc[nH]2)C1)c1ccccc1 (stereo not given)	2	0	2	2	/	i
Cc1ccc(/C=C/C(=O)N2CCCC(C(N)=O)C2)o1 (stereo not given)	/	/	/	/	0	/
CCOC(=O)Cn1c2ccc(OC)cc2c2nc3ccccc3nc21	6	0	-21	0	-7	+
Cc1cc(SCC(=O)NC(=O)c2cccn2C)nc2ccccc12	/	/	/	/	0	/
CCOc1ccc(N2C(=O)S/C(=C\c3ccc(O)c(OC)c3)C2=O)cc1	/	/	/	/	3	/
Cc1cccc2[nH]c3c(N4CCC5(CC4)OCCO5)ncnc3c12	39*	0	-9	1	57*	i
CO/N=C\CC(=O)Nc1ccc(Oc2ccccc2)cc1	27*	0	-7	0	165*	i
Cc1ccc(C(=O)/C=C/c2ccc3c(c2)OCCO3)c(O)c1	/	/	/	/	1	/

Assay outcomes deposited in PubChem by several laboratories.
